Results as given in article PMC4178936 (The Journal of General Physiology, 2014).
Like-named read-outs stand apart in the source and are kept apart here. Values belong to the compound of their own block, whether it stands above or below them.

What was measured:
K1250A CFTR [1] = molecular target: T1, K1250A CFTR (Homo sapiens, UniProt P13569, K1250A); experiment: Macroscopic pore-block/permeation assay on locked-open K1250A CFTR currents; format: biochemical; settings: for fractional current of locked-open K1250A CFTR: 210 µM NPPB, 32 mM 3NB, 20 mM 3PP
T1 sequence (P13569 whole entry K1250A, the tested form may be a part): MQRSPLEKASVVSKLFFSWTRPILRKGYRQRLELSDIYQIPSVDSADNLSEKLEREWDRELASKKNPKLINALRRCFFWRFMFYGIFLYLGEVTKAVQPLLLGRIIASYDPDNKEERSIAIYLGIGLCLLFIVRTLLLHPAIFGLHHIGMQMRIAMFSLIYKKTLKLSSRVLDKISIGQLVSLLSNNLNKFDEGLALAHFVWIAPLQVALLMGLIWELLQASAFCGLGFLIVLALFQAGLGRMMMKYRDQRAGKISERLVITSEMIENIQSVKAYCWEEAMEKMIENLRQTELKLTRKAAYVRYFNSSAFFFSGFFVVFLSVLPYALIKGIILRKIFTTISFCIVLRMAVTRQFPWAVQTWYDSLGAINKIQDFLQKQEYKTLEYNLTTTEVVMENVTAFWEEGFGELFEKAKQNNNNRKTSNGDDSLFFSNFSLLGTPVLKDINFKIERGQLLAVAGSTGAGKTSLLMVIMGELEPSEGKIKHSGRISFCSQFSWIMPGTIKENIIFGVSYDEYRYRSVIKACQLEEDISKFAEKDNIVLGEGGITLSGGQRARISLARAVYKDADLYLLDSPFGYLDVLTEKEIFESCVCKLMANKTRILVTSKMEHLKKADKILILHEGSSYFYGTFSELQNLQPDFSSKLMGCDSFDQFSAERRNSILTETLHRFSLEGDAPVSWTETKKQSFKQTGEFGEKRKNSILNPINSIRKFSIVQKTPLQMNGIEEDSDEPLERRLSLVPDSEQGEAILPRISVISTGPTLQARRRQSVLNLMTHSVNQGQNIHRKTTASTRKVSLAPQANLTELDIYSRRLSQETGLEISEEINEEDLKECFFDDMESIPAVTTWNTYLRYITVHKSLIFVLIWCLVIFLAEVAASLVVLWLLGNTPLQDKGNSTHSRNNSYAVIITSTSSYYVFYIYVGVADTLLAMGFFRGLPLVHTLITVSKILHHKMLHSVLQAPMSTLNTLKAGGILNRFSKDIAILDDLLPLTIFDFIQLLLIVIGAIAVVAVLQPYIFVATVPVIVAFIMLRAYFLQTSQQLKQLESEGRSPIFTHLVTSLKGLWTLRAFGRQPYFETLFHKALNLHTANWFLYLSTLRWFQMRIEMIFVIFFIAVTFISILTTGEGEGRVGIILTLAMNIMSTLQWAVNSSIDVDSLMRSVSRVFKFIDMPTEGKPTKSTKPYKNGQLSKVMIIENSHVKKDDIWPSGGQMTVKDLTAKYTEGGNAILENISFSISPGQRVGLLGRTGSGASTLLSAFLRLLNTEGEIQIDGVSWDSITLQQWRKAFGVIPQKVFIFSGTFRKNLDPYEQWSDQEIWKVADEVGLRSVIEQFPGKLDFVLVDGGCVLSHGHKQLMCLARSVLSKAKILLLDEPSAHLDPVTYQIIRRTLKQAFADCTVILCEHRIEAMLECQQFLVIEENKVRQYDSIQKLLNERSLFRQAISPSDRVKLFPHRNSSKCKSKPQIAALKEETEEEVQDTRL
How it was run: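 K1250A channels were locked open by removing 10 mM MgATP, in inside-out oocyte patches at 25°C, −80 and 60 mV. Test compounds were applied briefly alone or pairwise (head fragment 32 mM, tail fragment 20 mM, parent 210 µM). Tail stock 50 mM was titrated with sulfuric acid (~0.45 mol/mol), so sulfate 1–20 mM was tested separately. Fractional current = quasi-steady drug current ÷ mean pre/post current. Apparent KI came from dose–response fits.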

WT CFTR [2] = molecular target: T2, WT CFTR (Homo sapiens, UniProt P13569); experiment: Steady-state macroscopic WT CFTR currents; format: biochemical
T2 sequence (P13569 whole entry): as the sequence (P13569 whole entry K1250A, the tested form may be a part) above, with A1250K counted along it

WT CFTR [3] = molecular target: T2, WT CFTR; experiment: Macroscopic; format: biochemical
How it was run: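 Human WT CFTR from cRNA (0.1–10 ng) was expressed in Xenopus oocytes; excised inside-out patches at 25°C, NMDG-Cl solutions, bath pH 7.1. Channels were prephosphorylated with 300 nM PKA catalytic subunit and gated in 2 mM MgATP ± test compound. Current decay after sudden ATP removal was fitted to a single exponential (rate = 1/τ), normalized to same-patch control and rescaled by pooled control mean. Mean ± SEM, n ≥ 5.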

K1250A CFTR [4] = molecular target: T1, K1250A CFTR; experiment: Macroscopic nonhydrolytic closing rate of K1250A CFTR after ATP removal; format: biochemical
How it was run: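 Nonhydrolytic closure of K1250A CFTR was studied in inside-out oocyte patches at 25°C, with channels gating in 10 mM MgATP after PKA prephosphorylation. The rate was the inverse of a single-exponential fit to current decay after ATP removal, normalized to same-patch control. Parent-compound series was recorded at −40 mV, fragment series at −20 mV. Mean ± SEM of at least five.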

WT CFTR [5] = molecular target: T2, WT CFTR; experiment: Single-channel steady-state kinetic analysis of WT CFTR; format: biochemical; settings: 20 mM 3PP, −80 mV
How it was run: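 Steady-state WT CFTR gating was recorded after PKA prephosphorylation, in 2 mM ATP at −80 mV and 25°C. Patches held one active channel for the 32 mM head fragment, or one to four for the 20 mM tail fragment. Traces were filtered at 100 Hz (control, tail) or 50 Hz (head) and idealized by half-amplitude threshold. Events were fitted by maximum likelihood to a closed-open-blocked scheme (dead times 4 and 6 ms), yielding τb and τib.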

K1250A CFTR [6] = molecular target: T1, K1250A CFTR; experiment: Steady-state versus locked-open K1250A CFTR currents; format: biochemical; settings: 32 mM 3NB, 20 mM 3PP; 10 mM ATP; −20 mV
How it was run: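 K1250A CFTR was recorded at −20 mV in 10 mM ATP, 25°C. Head (32 mM) or tail (20 mM) fragment was applied for long periods to channels gating at steady state (I/Icontrol), and briefly to locked-open channels after ATP removal (i/icontrol). Po change = (I/Icontrol)/(i/icontrol).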

CFTR pore-binding site = CFTR pore-binding site (Homo sapiens, UniProt P13569, K1250A); experiment: Estimated dissociation constants and free enthalpies of binding in the pore; format: biochemical; settings: Kd(0) estimate for binding in the pore
CFTR pore-binding site, sequence (P13569 whole entry K1250A): as the sequence (P13569 whole entry K1250A, the tested form may be a part) above

CFTR gating site = CFTR gating site (Homo sapiens, UniProt P13569); format: biochemical
CFTR gating site, sequence (P13569 whole entry): as the sequence (P13569 whole entry K1250A, the tested form may be a part) above, with A1250K counted along it
How it was run: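 Gating-site Kd was taken as the apparent K1/2 for stimulation of WT CFTR open probability at −80 mV, from Hill fits to Po dose–response curves, with binding assumed voltage independent. ΔG°binding = kT·ln(Kd).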

E1371S CFTR [7] = molecular target: T3, E1371S CFTR (Homo sapiens, UniProt P13569, E1371S); format: biochemical; settings: 80 mM MOPS−; −120 mV
T3 sequence (P13569 whole entry E1371S): as the sequence (P13569 whole entry K1250A, the tested form may be a part) above, with A1250K, E1371S counted along it
How it was run: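 E1371S CFTR channels were locked open in inside-out oocyte patches at 25°C, phosphorylated by PKA or endogenously. After ATP removal, test compound was applied briefly with or without 80 mM MOPS− (MOPS solutions pH 7.2, ~50% ionized). Fractional current = quasi-steady current in drug ÷ mean of pre- and post-exposure currents. Apparent KI was taken from dose–response fits. Mean ± SEM, n ≥ 5.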

E1371S CFTR [8] = molecular target: T3, E1371S CFTR; settings: read-out: apparent KI for pore block; −120 mV; ref Csanády and Töröcsik, 2014; cited from earlier work
ΔF508 CFTR = settings: in vitro, cited from earlier work

effects on unitary currents (K1250A CFTR [1]; 20 mM 3PP-sulfate): ~10% | fractional current of locked-open K1250A CFTR (K1250A CFTR [1]; 60 mV): ~1.11 | EC50 (K1250A CFTR [1]; K1/2 for enhancement of locked-open K1250A current, 60 mV, tentative Hill fit): ~10 mM | enhancement of the rate of ion flow through locked-open K1250A channels (K1250A CFTR [1]; positive voltages (60 mV), high 3PP concentrations): ~10% | fractional current of locked-open K1250A CFTR (K1250A CFTR [1]; −80 mV): ~0.91 | stimulation of open probability for WT CFTR (WT CFTR [2]; high concentrations, −80 mV, macroscopic): two- to threefold | slowing of WT CFTR hydrolytic closing rate (WT CFTR [3]; 20 mM 3PP-sulfate, −80 mV): ~2.5 fold | acceleration of K1250A closing rate (K1250A CFTR [4]; 20 mM 3PP, −20 mV): ~20% | effect on mean burst duration τb (WT CFTR [5]; 32 mM 3NB, 2 mM ATP): prolonged τb | effect on mean interburst duration τib (WT CFTR [5]; 32 mM 3NB, 2 mM ATP): did not affect τib | stimulation of single-channel Po (WT CFTR [5]; 32 mM 3NB, 2 mM ATP): twofold | effect on Po of K1250A CFTR (K1250A CFTR [6]): no change in Po | Kd (CFTR pore-binding site; assuming z = 0.1): 12.6 mM | Kd (CFTR pore-binding site; assuming z = 0.2): 16 mM | Kd (CFTR pore-binding site; assuming z = 0.5): 32 mM | Kd (CFTR gating site): 6 mM
SMILES: NCCCc1ccccc1 [3PP, 3-phenylpropylamine]
effect on unitary current amplitude (WT CFTR [5]): little affected unitary current amplitude

reduction of macroscopic current through locked-open E1371S channels (E1371S CFTR [7]): ~90% | effect on WT CFTR closing rate (WT CFTR [3]; 80 mM MOPS−, −120 mV): little affected | effect on K1250A closing rate (K1250A CFTR [4]; 80 mM MOPS−, −40 mV): neither affected K1250A closing rate
SMILES: O=S(=O)(O)CCCN1CCOCC1 [MOPS^−, reference compound]
Ki (E1371S CFTR [8]): 8.3 mM

SMILES: CC(C)(C)c1cc(C(C)(C)C)c(NC(=O)c2c[nH]c3ccccc3c2=O)cc1O [VX-770]
stimulation of ΔF508 CFTR currents (ΔF508 CFTR; ref Kopeikin et al., 2014): 10–20 fold | stimulation of ΔF508 CFTR currents (ΔF508 CFTR; ref Van Goor et al., 2009): ~5 fold

sulfate concentration yielding maximal pore block (K1250A CFTR [1]; −80 mV, anomalous dose dependence): ~5 mM | effect on WT CFTR open probability / gating (WT CFTR [2]; 10 mM sulfate): little effect | effect on WT CFTR closing rate (WT CFTR [3]; 10 mM sulfate): did not affect WT CFTR closing rate
SMILES: O=S(=O)(O)O [sulfate]
effect on locked-open channel currents (K1250A CFTR [1]; 60 mV): did not affect locked-open channel currents
